# MOR-DOR ag-1 = agonists of human mu-delta opioid receptor heterodimerization; activation, % at 9.3 µM; cells, OPRM1-OPRD1 heterodimerization, luminescence; 340,000 tested, 0.3% active;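 also: 0% = vehicle-treated cells and 100% = reference agonist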
# Target sequence (P35372 whole entry, looked up): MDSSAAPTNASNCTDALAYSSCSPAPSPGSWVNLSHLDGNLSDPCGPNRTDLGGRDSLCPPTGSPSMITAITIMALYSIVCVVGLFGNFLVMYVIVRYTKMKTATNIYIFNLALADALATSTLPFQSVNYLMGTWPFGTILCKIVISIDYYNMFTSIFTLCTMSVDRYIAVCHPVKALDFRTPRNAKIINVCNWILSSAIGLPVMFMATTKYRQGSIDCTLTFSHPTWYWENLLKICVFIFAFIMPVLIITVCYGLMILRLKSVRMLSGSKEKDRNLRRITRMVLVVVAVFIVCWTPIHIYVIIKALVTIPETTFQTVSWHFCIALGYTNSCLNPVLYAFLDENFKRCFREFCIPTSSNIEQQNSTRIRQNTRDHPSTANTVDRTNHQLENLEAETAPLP
# Target sequence (P41143 whole entry, looked up): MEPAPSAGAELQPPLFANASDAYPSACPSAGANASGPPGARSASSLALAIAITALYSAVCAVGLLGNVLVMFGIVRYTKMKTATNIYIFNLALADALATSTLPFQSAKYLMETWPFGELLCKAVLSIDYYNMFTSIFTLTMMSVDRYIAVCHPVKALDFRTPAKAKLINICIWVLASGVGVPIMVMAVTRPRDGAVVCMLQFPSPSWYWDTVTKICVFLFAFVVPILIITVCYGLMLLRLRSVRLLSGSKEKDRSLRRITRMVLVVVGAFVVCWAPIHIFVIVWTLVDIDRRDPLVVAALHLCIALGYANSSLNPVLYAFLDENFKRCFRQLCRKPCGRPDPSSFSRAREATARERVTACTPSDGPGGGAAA
# HTR5A inv ctr = HTR5A inverse agonism, opioid heterodimer counter-screen | P47898 | HTR5A cell line, luminescence | inhibition, % at 9.3 µM | 340,000 tested, 0.083% active | AID 504634; in the data active = inhibition mostly above about 23%, no sharp cut-off; inactive = mostly below about 18%;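 also: 0% = cells with DMSO and 100% = no-cell wells with DMSO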
# Lipid droplet = hepatic lipid droplet formation modulation | AML12 mouse hepatocytes, oleate lipid droplets, BODIPY imaging | 240,000 tested, 0.4% active | inhibition, % at 6.5 µM;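 active = lipid droplet intensity inhibited by at least 50%, with more than 500 cells counted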
#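 Assay system: AML12 mouse liver cells | Compound: 6.5 µM single-point dosing | Schedule: Overnight exposure | Technique: Fluorescence imaging, 20x objective, two fields per well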
# MOR-DOR inv ag = inverse agonist of human OPRM1-OPRD1 heterodimerization; P35372+P41143; cell-based MOR-DOR heterodimer luminescence, inverse agonism; inhibition, % at 9.3 µM; 340,000 tested, 0.21% active; AID 504357; in the data active = inhibition above about 22%, passing the limit was not always enough;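 also: 0% = cells with DMSO and 100% = wells without cells with DMSO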
# HTR5A ag ctr = activates human HTR5A in OPRM1-OPRD1 agonist counter-screen | P47898 | HTR5A agonist assay, luminescence, cell-based | 340,000 tested, 0.61% active | activation, % at 9.3 µM; in the data active = activation mostly above about 9.5%, no sharp cut-off; inactive = mostly below about 7.6%;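 also: 0% = cells with vehicle only and 100% = reference agonist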
# MOR-DOR ag-2 = opioid heterodimer agonism, HTR5A counter-screen | U2OS counter-screen cells, complementation luminescence, 3 h | activation, % at 9.3 µM | shares compounds with HTR5A ag ctr | 800 tested, 13% active
# HTR5A ag confirm = HTR5A (human) agonism, confirmation. shares compounds with HTR5A ag ctr. HTR5A agonist cell assay, luminescence. activation, % at 9.3 µM. 800 tested, 17% active; in the data active = activation above about 17%;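 also: 0% = cells with vehicle only and 100% = full reference agonist response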
# * hit, by the source's call; ? = inconclusive; . = no result shown. Sampled rows, rich in hits. Any-hit rate of the full collection: about 1.4%. Rule as the data show it, unless noted: active = activation above about 18%; inactive = the rest.
SMILES,MOR-DOR ag-1,HTR5A inv ctr,Lipid droplet,MOR-DOR inv ag,HTR5A ag ctr,MOR-DOR ag-2,HTR5A ag confirm
Cc1nc(NC(=O)CSc2ccc(-c3nc4ccccc4[nH]3)cn2)sc1C,6,-21,12,-42,17*,3,3
CCOc1ccc2nc(NC3=NC(c4ccc(OC)cc4)CC(=O)N3)nc(C)c2c1 (stereo not given),13,-25,.,-77,6,.,.
COc1ccc2[nH]c3c(c2c1)CCNC3C1CC=C(C)CC1 (stereo not given),1,-51,-5,-7,34*,5,51*
CCOc1ccc(N2C(=O)C3C4C=CC([C@H]5CC45)[C@@H]3C2=O)cc1 (stereo not given in full),-1,14,10,4,-4,.,.
COc1ccc(CN(C)Cc2c(O)ccc3cc(Br)ccc23)cc1OC,4,-24,-1,-28,8,.,.
CC(C)(C)NC(=O)NC(=O)COC(=O)COc1ccc2c(c1)CCC2,6,-54,.,-36,20*,10,4
CCN1CCN(S(=O)(=O)c2ccc(Cl)c(C(=O)Nc3nnc(C)s3)c2)CC1,-2,-12,.,10,4,.,.
C/C(=N\NC(=O)c1cccc(S(=O)(=O)N2CCCC2)c1)c1ccc(C)cc1,-2,-5,.,13,-5,.,.
COc1ccc(/C=C/C(=O)Nc2ccccc2C(=O)O)cc1,-1,11,-12,3,-4,.,.
COc1ccc(C(=O)Nc2ccc(N3CCN(C)CC3)cc2)cc1OC,-2,-17,.,10,5,.,.
CC(C)(C)OC(=O)N[C@@H](C(=O)OC(C)(C)C)c1ccccc1,1,-68,.,-4,25*,6,5
N#C/C(=C(/O)CCl)c1nc(-c2ccccc2)cs1,-2,-16,0,12,0,.,.
Cc1cc(C(F)F)nn1CC(=O)N1CCSCC1,-2,6,-4,10,16*,1,0
c1ccc(CCNC2=NCCCS2)cc1,-2,-54,.,13,20*,2,0
O=C(OCc1cccc(C(F)(F)F)c1)c1cc(S(=O)(=O)N2CCOCC2)ccc1F,6,-26,.,-36,10,.,.
CCCCCCCCCC[n+]1cccc2c3ccccc3ccc21,0,5,-156,2,22*,4,5
CC(=O)c1cccc(N2C(=O)Nc3ccccc3N2O)c1,-1,1,9,9,1,.,.
COC(=O)CCC(=O)OC1(C)C(=O)C2=CN(CCc3c[nH]c4ccccc34)C(c3ccc(OC)cc3)=CC2=C(Br)C1=O (stereo not given),5,-98,.,-27,38*,86*,2
CNC(=O)c1sc(-c2cccnc2)nc1C,-3,-50,.,15,18*,1,1
Cc1ccc(S(=O)(=O)N2CCCOC2CNC(=O)C(=O)NCCc2c[nH]c3ccccc23)cc1 (stereo not given),2,-91,-7,-12,30*,3,26*
O=C(COc1ccc(Cl)cc1Cl)NNC(=S)Nc1ccc(F)cc1,-1,-17,.,4,-2,.,.
CC(=O)Nc1cccc(OCC(=O)Nc2ccccc2)c1,-3,-9,2,16,-4,.,.
NC(=O)c1cc([N+](=O)[O-])ccc1NCc1cnccn1,-2,9,.,8,22*,1,0
COc1ccc2[nH]c(C)c(CCNC(=S)Nc3cc(C)cc(C)c3)c2c1,0,-56,-25,-2,20*,3,-2
CCCC1OC2CC3C4CCC5=CC(=O)C=CC5(C)C4C(O)CC3(C)C2(C(=O)O)O1 (stereo not given),-2,-15,7,11,5,.,.
SMILES,MOR-DOR ag-1,HTR5A inv ctr,Lipid droplet,MOR-DOR inv ag,HTR5A ag ctr,MOR-DOR ag-2,HTR5A ag confirm
Cc1c(S(=O)(=O)c2ccccn2)c(N)n(Cc2ccccc2Cl)c1C,-2,12,-4,9,-1,.,.
CN(CCc1ccccc1)C1CCCN(S(=O)(=O)N(C)C)C1 (stereo not given),-2,5,0,10,-1,.,.
C=CCNC(=O)c1ccccc1NC(=O)C1CC(=O)N(C(C)C)C1 (stereo not given),-1,-2,-5,6,16*,-1,0
CCC(c1nnc(SCC(=O)Nc2ccc(C(=O)N(C)C)cc2)n1Cc1ccccc1)N(C)C (stereo not given),-1,-6,-2,5,6,.,.
CCC(=O)Nc1ccc(NC(=O)c2ccco2)cc1,-3,17,.,17,2,.,.
O=C(NCCc1c[nH]c2ccccc12)C(=O)NCC1OCCCN1S(=O)(=O)c1ccccc1 (stereo not given),-1,-177,-29,6,48*,4,47*
Cc1onc(-c2ccccc2Cl)c1C(=O)NCCN1Cc2ccccc2C1=O,2,-77,.,-12,29*,0,-2
O=C(COC(=O)c1cn(-c2ccccc2)nc1-c1ccc(F)cc1)Nc1ncc(Cl)cc1Cl,0,-1,0,-2,4,.,.
Cc1ccc(O)c(NC(=O)C2=CC(c3cccs3)=NS(=O)(=O)N2C)c1,0,-19,?,2,6,.,.
COc1cc(C(=O)NCC(=O)N/N=C/c2ccc(OC(=O)c3ccco3)cc2)cc(OC)c1OC,-2,-9,-1,11,22*,1,4
COc1ccc(N(Cc2ccccc2)S(=O)(=O)c2cccc(C(=O)Nc3ccccn3)c2)cc1,-4,-48,.,15,19*,4,1
C=CCN1CCc2c(cc(O)c(O)c2Br)[C@@H](c2ccccc2)C1,9,-109,.,-49,57*,8,59*
COC(=O)C1=C(C(=O)OC)SC(=C2C(=S)C(C)(C)N(C(=O)C3CC3)c3ccccc32)S1,-1,32,32,6,-14,.,.
CSc1ccccc1NC(=O)C1=CC(c2ccc(C)cc2)=NS(=O)(=O)N1C,0,8,21,-1,-3,.,.
CCOc1ccc(S(=O)(=O)N2CCC(C(=O)NCc3ccco3)CC2)cc1C,2,-8,0,-13,-1,.,.
O=c1[nH]c2ccccc2cc1-c1nnn(-c2ccc(Cl)c(Cl)c2)n1,-4,-61,.,21,18*,2,-3
CNC(=O)c1sc(-c2ccccc2)nc1C,-1,24,4,3,1,.,.
CN(C)CCNC(=O)CNC(=S)N(Cc1ccccc1)Cc1cccnc1,-1,-27,41,8,2,.,.
O=C(NCc1cnc2ccccn12)C1CCC(=O)N(Cc2cccc(F)c2)C1 (stereo not given),-2,-4,-3,9,-3,.,.
CCOc1ccc(NC(=O)Nc2nc(SCC)ns2)cc1,15,24,-1,-77,18*,2,5
Cn1c(=O)cc(SCC(=O)N2CCN(Cc3ccc4c(c3)OCO4)CC2)c2ccccc21,-3,3,.,17,18*,2,-2
Nc1nonc1-n1nnc(C(=O)N/N=C/c2ccc(Br)cc2)c1-c1ccc2c(c1)OCO2,0,-23,-42,0,2,.,.
COc1ccc(Cn2c(C)nc3oc4cc(OC)ccc4c(=O)c3c2=O)cc1,-2,-19,.,10,16*,327*,3
O=C1c2ccccc2C(=O)N1CCc1c[nH]c2ccc(O)cc12,-2,-100,0,9,24*,3,5

# Compound activity deposited in PubChem by several laboratories.
